Shown are actives, neighbours in structure and some others; about 3.7% of the full set was active somewhere.
procasp7 counter: procaspase-7 activators, primary screen, counter-screen for procaspase-3 activator project, biochemical, absorbance, HTS, human. activation, % at 8.5 µM. recombinant procaspase-7, Ac-DEVD-pNA absorbance 405 nm; D23A/D198A/D206A triple mutant, cannot self-cleave; scale: DMSO 0, 5 µM enzyme 100. 0.093% of 330,000 active. Caspase-7 (Homo sapiens), P55210;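 active = percent activation above the screen-wide mean plus 3 SD, cut at about 25% in these data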
Target sequence (P55210 whole entry D23A/D198A/D206A): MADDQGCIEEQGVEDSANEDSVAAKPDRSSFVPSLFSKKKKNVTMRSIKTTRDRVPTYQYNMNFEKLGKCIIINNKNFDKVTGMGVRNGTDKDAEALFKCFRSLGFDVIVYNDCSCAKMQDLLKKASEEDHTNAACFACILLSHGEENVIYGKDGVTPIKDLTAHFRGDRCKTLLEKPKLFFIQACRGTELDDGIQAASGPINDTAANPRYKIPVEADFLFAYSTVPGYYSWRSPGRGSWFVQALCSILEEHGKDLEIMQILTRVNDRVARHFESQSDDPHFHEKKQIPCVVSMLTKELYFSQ
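Test system: Procaspase-7 triple mutant (PC-7 D3A). Also added: Ac-DEVD-pNA substrate, 400 µM as added. Schedule: 1 h enzyme–compound preincubation and 2 h substrate reaction, both 25 °C. Signal: p-Nitroaniline absorbance at 405 nm, read at 0 and 120 min. Control set: low DMSO alone, high DMSO plus 5 µM PC-7.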
GRIN3A LBD mod: binders of NR3A ligand-binding domain, primary screen, biophysical, differential scanning fluorimetry, uHTS; Glutamate receptor ionotropic, NMDA 3A (GRIN3A) ligand-binding domain; NR3A LBD differential scanning fluorimetry, Tm shift; 0% = protein alone, 100% = glycine-bound protein; Tm shift relative to glycine control, % at 25 µM; 2.5% of 340,000 active;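 active = melting temperature shift of at least 10% of the positive control shift, at one fixed dose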
proCasp3 act: activators of human procaspase-3 D3A mutant, primary screen, biochemical, absorbance, PC-3 D3A mutant, single concentration; Caspase-3 (Homo sapiens), P42574; recombinant procaspase-3 D3A, Ac-DEVD-pNA absorbance 405 nm; activation, % at 8.5 µM; 0.11% of 330,000 active;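 active = activation above the mean of all tested compounds plus 3 SD, cut at about 21% in these data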
Target sequence (P42574 whole entry D9A/D28A/D175A): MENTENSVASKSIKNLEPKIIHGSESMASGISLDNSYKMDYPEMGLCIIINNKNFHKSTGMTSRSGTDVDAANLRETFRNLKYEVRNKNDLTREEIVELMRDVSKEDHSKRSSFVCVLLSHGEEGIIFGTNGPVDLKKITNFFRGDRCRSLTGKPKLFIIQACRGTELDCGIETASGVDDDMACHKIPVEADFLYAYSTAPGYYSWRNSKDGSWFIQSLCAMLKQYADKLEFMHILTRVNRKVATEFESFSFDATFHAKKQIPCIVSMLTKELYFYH
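material = Procaspase-3 D3A mutant | probe or stimulus = Ac-DEVD-pNA | compound = single dose, 8.5 µM nominal compound, 0.8% DMSO | timing = 1 h preincubation, 2 h reaction | measured by = 405 nm absorbance of p-nitroaniline, reads at 0 and 120 min | benchmarks = DMSO-only low control, 5 µM PC-3 D3A high control | repeats = singlicate, each compound tested once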
aDG glyco act: activators of alpha-DG glycosylation, primary screen, uHTS, Pro5-aDG cells, AlphaScreen | alpha-DG glycosylation AlphaScreen (IIH6); 0% Pro5, 100% B10-LARGE cell signal | activation, % at 10 µM | 0.22% of 360,000 active | AID 624168, 2012;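 active = activation of at least 8% versus controls, or a plate z-score of at least 8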;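 also: Pro5 are CHO cells carrying HIG-tagged alpha-DG that lacks glycosylation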
MPTP block: mitochondrial permeability transition pore inhibitors, primary screen, biochemical, isolated mouse mitochondria, absorbance. Ca2+ swelling absorbance, 30 min. inhibition, % at 10 µM. 1.4% of 360,000 active;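 active = inhibition of 50% or more, scaled per plate between neutral and stimulator controls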
MPTP counter: fluorescence retest of MPTP screen hits in isolated mitochondria, single concentration. shares compounds with MPTP block. membrane potential, Rhodamine 123 fluorescence. inhibition, % at 10 µM. 78% of 5,000 active. AID 624504, 2012; in the data active = inhibition above about 22%
MPTP abs DR: mitochondrial permeability transition pore inhibitors, dose response, biochemical, absorbance, uHTS hits. 58% of 780 active. shares compounds with MPTP block. isolated mitochondria swelling. IC50, µM; in the data active = IC50 below about 20 µM
MPTP counter DR: fluorescent counter-screen in isolated mitochondria, dose response, counter-screen for MPTP inhibitor project, biochemical, fluorescence, uHTS hits | IC50, µM | 49% of 780 active | isolated mitochondria counterscreen, fluorescence read-out | shares compounds with MPTP block | AID 651564, 2012; in the data active = IC50 below about 80 µM
Of the large screens only hits and unclear results are named; the others gave an inactive call (follow-up assays come after a bar, where shown); ! = not active in a repeat.

CCC(C(=O)Nc1c(C)cccc1C)n1c(-c2ccc(-c3ccccc3)cc2)nc2ccccc21 (configuration not stated)	none (no result: procasp7 counter, GRIN3A LBD mod, proCasp3 act)
CC(C)Cc1csc(NC(=O)c2ccc(Cl)cc2)c1C(=O)O	MPTP block 90 | MPTP counter 88
Cc1ccc([C@H]2N[C@]3(CCCN(Cc4ccc(C(F)(F)F)cc4)C3=O)[C@H]3C(=O)N(C)C(=O)[C@@H]23)cc1	none (no result: procasp7 counter, GRIN3A LBD mod, proCasp3 act)
COc1c(-c2ccc(O)cc2)oc2cc(O)cc(O)c2c1=O	none
CCNC(=O)C1(C)CCCN1C(=O)c1cc(OC)c(OC)c(OC)c1 (configuration not stated)	none (no result: procasp7 counter, GRIN3A LBD mod, proCasp3 act)
COc1ccc(NS(=O)(=O)c2cccc(NC(=O)CCC(=O)c3cccs3)c2)cc1	none
S=C(Nc1ccc(OCc2ccccc2)cc1)Nc1cccc(Cl)c1Cl	GRIN3A LBD mod 11.9, MPTP block 85.6 | MPTP counter 79.0
O=C(COC(=O)Cc1ccc(Cl)cc1)NC1CCCC1	none
O=C(Cc1cccc([N+](=O)[O-])c1)Nc1ccccc1	none (no result: procasp7 counter, GRIN3A LBD mod, proCasp3 act)
Cc1ccc(OCCNS(=O)(=O)c2ccc(N3CCCC3=O)cc2)cc1C	MPTP block 104 | MPTP counter 92
N#C/C(=C(/O)CSc1ccccn1)c1nc2ccccc2s1	none
O=C(COC(=O)c1ccc(O)cc1O)Nc1ccc2c(c1)OCCO2	none
O=[N+]([O-])c1ccc(/C=C/c2nc3ccc([N+](=O)[O-])cc3[nH]2)cc1	MPTP block 98 | MPTP counter 64
CC[N+]1(C)CCC(O)(/C=C/c2ccccc2)C(C(=O)/C=C/c2ccccc2)C1 (configuration not stated)	none (no result: procasp7 counter, proCasp3 act)
O=C(Nc1ccc(F)c(Cl)c1)C1CC2CCC1C2 (configuration not stated)	MPTP block 57 | MPTP counter 79
COc1ccc(NC(=O)c2ccc(NS(=O)(=O)c3cccc4cccnc34)cc2)cc1	none
Cn1c(=O)c2cc(NC(=O)NCCc3cccs3)ccc2n1Cc1ccccc1	none (no result: procasp7 counter, GRIN3A LBD mod, proCasp3 act)
CC(C)Nc1ccc(Nc2ccnc3cc4ccccc4cc23)cc1	MPTP block 68 | MPTP counter 70
CN1CCC2(CC1)Nc1nc(SCc3ccc(Cl)cc3)nn1C1=C2CN(C)CC1	MPTP block 63 | MPTP counter inactive | MPTP abs DR 9.7 | MPTP counter DR inactive
O=C(Nc1cccc(Cl)c1)Nc1cc(S(=O)(=O)N2CCOCC2)ccc1N1CCCC1	MPTP block 87 | MPTP counter 75
Clc1ccc(/C(Cc2nc3ccccc3[nH]2)=N\Nc2ccccc2)cc1	MPTP block 86 | MPTP counter 70
O=C(Nc1ncc([N+](=O)[O-])s1)c1cccc([N+](=O)[O-])c1	MPTP block 56 | MPTP counter 79
FC(F)(F)c1nc(SCc2ccc(Cl)cc2Cl)n[nH]1	MPTP block 63 | MPTP counter 90
CCOC(=O)CSc1n[nH]c(=S)s1	none
CC1(C(=O)NCc2cccnc2)Cc2c(-c3cccc(C(F)(F)F)c3)ccnc2O1 (configuration not stated)	none (no result: procasp7 counter, GRIN3A LBD mod, proCasp3 act)
CC1CC1C(=O)Nc1nc(-c2ccc(Cl)s2)cs1 (configuration not stated)	none
CCC(O)(CC)C(=O)N/N=C/c1cc(Br)cc(Br)c1O	MPTP block 83.1 | MPTP counter 45.6
CSCC[C@H](NC(=O)c1ccc(Cl)c([N+](=O)[O-])c1)c1nc2ccccc2[nH]1	MPTP block 59 | MPTP counter 83
COC(=O)c1ccc2nc(-c3ccc(C#N)cc3)c(Cc3cccc(Cl)c3)n2c1	none (no result: procasp7 counter, GRIN3A LBD mod, proCasp3 act)
CCOC(=O)N1CCC(Nc2c(Nc3cccc(CC)c3)c(=O)c2=O)CC1	MPTP block 89 | MPTP counter 72
O=C(NCCCn1cccn1)c1cc(COc2ccc(F)cc2Cl)on1	none
Cn1nc([N+](=O)[O-])c2c(-c3nc4ccccc4s3)c(N)n(C3CCCCC3)c2c1=O	MPTP block 72 | MPTP counter inactive | MPTP abs DR inactive | MPTP counter DR 43
COc1ccc(C(Nc2ccccn2)c2oc(CO)cc(=O)c2O)cc1 (configuration not stated)	MPTP block 96 | MPTP counter inactive
CC(C)N(Cc1nccn1C)C(=O)c1cc(COc2ccc3ncccc3c2)on1	none
FC(F)Oc1ccc(NC(=S)NC2CCSc3ccccc32)cc1 (configuration not stated)	GRIN3A LBD mod 17, MPTP block 83 (no result: procasp7 counter, proCasp3 act) | MPTP counter 79
COc1cc(C(O)c2nc(-c3cc4ccccc4o3)cs2)ccc1F (configuration not stated)	MPTP block 59.2 (no result: procasp7 counter, GRIN3A LBD mod, proCasp3 act) | MPTP counter 80.2
CC(C)CC(C(=O)Nc1oc(-c2ccccc2)c(-c2ccccc2)c1C#N)N1C(=O)c2ccccc2C1=O (configuration not stated)	MPTP block 74 | MPTP counter 69
Cc1ccc(OCCNS(=O)(=O)c2ccc(N3CCCC3=O)cc2)cc1	MPTP block 84 | MPTP counter 70
Cc1cnc(C(=O)OC(C)C(=O)Nc2cccc3ccccc23)cn1 (configuration not stated)	none
CN(CC(=O)Nc1ccccc1Cl)C(=O)COC(=O)CCN1C(=O)C2CC=CCC2C1=O (configuration not stated)	none
O=C(Nc1cccc(C(F)(F)F)c1)N1CCN(C(=O)Nc2cccc(C(F)(F)F)c2)CC1	MPTP block 63.6 | MPTP counter 71.0
O=[N+]([O-])c1ccc(Nc2ccc3ccccc3c2)nc1	GRIN3A LBD mod 38, MPTP block 78 | MPTP counter 59
Cc1ccc(Nc2nc3nonc3[nH]c2=O)cc1Cl	MPTP block 92 | MPTP counter 99
